Results on eleven compounds are retold here after ChEMBL document CHEMBL1765087, “Synthesis and evaluation of cardiac glycoside mimics as potential anticancer drugs” (Bioorg Med Chem, 2011).

One may read the IC50 as the midpoint of a concentration-inhibition curve.

One experiment is filed under the species Sus scrofa. Briefly: Binding affinity to pig kidney Na+/K+-ATPase assessed as inorganic phosphate release after 2 hrs. The gist of the method: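 Purified pig kidney Na⁺,K⁺-ATPase (specific activity 25–30 U/mg protein) preincubated 2 h with a range of inhibitor concentrations in 130 mM NaCl, 20 mM KCl, 4 mM MgCl₂, 30 mM histidine pH 7.4, 20 °C. 3 mM ATP added, 5 min reaction, released inorganic phosphate measured. Ouabain-insensitive activity (1 mM ouabain) subtracted. K_app from hyperbolic fit.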

A further experiment relates to MCF7. Briefly: Antiproliferative activity against human MCF7 cells assessed as cell viability treated for 48 hrs followed by compound washout measured after 72 hrs by fluorometric CellTiter-Blue reagent assay. Format: functional, cell-based. In short, it runs like this:
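MCF-7 cells grown in DMEM Glutamax with 10% fetal calf serum, penicillin and streptomycin, 37 °C, 5% CO₂. Seeded 3000 cells/well in triplicate, cultured overnight, then given a dilution series of compound; equivalent DMSO dilution series used for normalization. 48 h exposure, then 72 h in fresh compound-free medium before viability read-out.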
(In general: Alamar Blue is a resazurin reagent that responds to reducing activity.)

In the case of `C[C@]12CC[C@H](O)C[C@H]1CC[C@@H]1[C@@H]2CC[C@]2(C)[C@@H](C3=CC(=O)OC3)CC[C@]12O` [DIGITOXIGENIN], the Kapp in the experiment filed under Sus scrofa is 0.52 µM. Also, the IC50 in the experiment with MCF7 worked out at 600 nM.
Consider `C[C@]12CC[C@H](SCCOCCS[C@H]3CC[C@@]4(C)[C@H](CC[C@@H]5[C@@H]4CC[C@]4(C)[C@@H](C6=CC(=O)OC6)CC[C@]54O)C3)C[C@H]1CC[C@@H]1[C@@H]2CC[C@]2(C)[C@@H](C3=CC(=O)OC3)CC[C@]12O`, for which, in the experiment listed under Sus scrofa, the Kapp came out at 17.2 µM. Further, the IC50 in the experiment with MCF7 was determined as 8600 nM.
The like results for `C[C@]12CC[C@H](SCCOCCOCCOCCS[C@H]3CC[C@@]4(C)[C@H](CC[C@@H]5[C@@H]4CC[C@]4(C)[C@@H](C6=CC(=O)OC6)CC[C@]54O)C3)C[C@H]1CC[C@@H]1[C@@H]2CC[C@]2(C)[C@@H](C3=CC(=O)OC3)CC[C@]12O` were, in that order, more than 53 µM and 13000 nM.
`C[C@]12CC[C@H](S)C[C@H]1CC[C@@H]1[C@@H]2CC[C@]2(C)[C@@H](C3=CC(=O)OC3)CC[C@]12O`: the Kapp in the experiment listed under Sus scrofa stood at 0.42 µM. Besides, the IC50 in the experiment on MCF7 was found to be 500 nM.
The like results for `C[C@]12CC[C@H](SCCS[C@H]3CC[C@@]4(C)[C@H](CC[C@@H]5[C@@H]4CC[C@]4(C)[C@@H](C6=CC(=O)OC6)CC[C@]54O)C3)C[C@H]1CC[C@@H]1[C@@H]2CC[C@]2(C)[C@@H](C3=CC(=O)OC3)CC[C@]12O` were, in that order, 9.9 µM and 7000 nM.
Regarding `C[C@H]1O[C@@H](O[C@H]2[C@@H](O)C[C@H](O[C@H]3[C@@H](O)C[C@H](O[C@H]4CC[C@@]5(C)[C@H](CC[C@@H]6[C@@H]5CC[C@]5(C)[C@@H](C7=CC(=O)OC7)CC[C@]65O)C4)O[C@@H]3C)O[C@@H]2C)C[C@H](O)[C@@H]1O` [DIGITOXIN], in the experiment filed under Sus scrofa, the Kapp was determined as 0.99 µM. The IC50 with MCF7 was determined as 20 nM.
For `C[C@]12CC[C@H](SCCOCCO)C[C@H]1CC[C@@H]1[C@@H]2CC[C@]2(C)[C@@H](C3=CC(=O)OC3)CC[C@]12O`, the Kapp in the experiment listed under Sus scrofa turned out to be 0.73 µM. Besides, the IC50 with MCF7 worked out at 400 nM.
As for `C[C@]12CC[C@H](SCCOCCOCCS[C@H]3CC[C@@]4(C)[C@H](CC[C@@H]5[C@@H]4CC[C@]4(C)[C@@H](C6=CC(=O)OC6)CC[C@]54O)C3)C[C@H]1CC[C@@H]1[C@@H]2CC[C@]2(C)[C@@H](C3=CC(=O)OC3)CC[C@]12O`, the Kapp in the experiment listed under Sus scrofa was determined as 20.5 µM. Further, in the experiment with MCF7, the IC50 was determined as 6600 nM.
`C[C@]12CC[C@H](SCCO)C[C@H]1CC[C@@H]1[C@@H]2CC[C@]2(C)[C@@H](C3=CC(=O)OC3)CC[C@]12O`: the Kapp in the experiment listed under Sus scrofa worked out at 0.48 µM. In addition, in the experiment on MCF7, the IC50 turned out to be 200 nM.
With `C[C@]12CC[C@H](SCCOCCOCCOCCO)C[C@H]1CC[C@@H]1[C@@H]2CC[C@]2(C)[C@@H](C3=CC(=O)OC3)CC[C@]12O`, in the experiment filed under Sus scrofa, the Kapp was 2.1 µM. The IC50 with MCF7 came out at 1400 nM.
With `C[C@]12CC[C@H](SCCOCCOCCO)C[C@H]1CC[C@@H]1[C@@H]2CC[C@]2(C)[C@@H](C3=CC(=O)OC3)CC[C@]12O`, the Kapp in the experiment filed under Sus scrofa came out at 1.27 µM. Moreover, the IC50 in the experiment with MCF7 came out at 800 nM.
